Biological target: T1, Sphingomyelin phosphodiesterase 2 (Rattus norvegicus, UniProt Q9ET64)
T1 sequence (Q9ET64 whole entry): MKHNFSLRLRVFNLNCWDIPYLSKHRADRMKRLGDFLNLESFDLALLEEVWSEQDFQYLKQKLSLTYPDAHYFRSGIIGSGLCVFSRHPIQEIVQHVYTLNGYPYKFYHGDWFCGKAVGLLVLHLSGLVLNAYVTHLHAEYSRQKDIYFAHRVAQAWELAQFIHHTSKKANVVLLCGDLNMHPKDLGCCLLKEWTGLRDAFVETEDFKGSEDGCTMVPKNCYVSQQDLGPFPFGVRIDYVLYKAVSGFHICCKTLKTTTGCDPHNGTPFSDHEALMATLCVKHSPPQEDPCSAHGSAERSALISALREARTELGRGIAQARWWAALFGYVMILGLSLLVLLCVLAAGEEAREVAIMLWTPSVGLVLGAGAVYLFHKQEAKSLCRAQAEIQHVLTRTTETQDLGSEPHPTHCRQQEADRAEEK
Test: Inhibitory concentration against the membrane neutral magnesium-dependent Sphingomyelinase (N-SMase) using rat brain microsomes as the enzyme source
Summary of the method: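 Rat brain microsomes served as the enzyme source and were incubated 25 min at 37 °C with 0.3mM ¹⁴C-labelled sphingomyelin in 100 mM Tris–HCl (pH 7.5), 20 mM MgCl₂ and 0.25% Triton X-100, across a range of inhibitor concentrations. Released radioactive phosphorylcholine was separated by chloroform/methanol (2/1) extraction and counted by scintillation in the aqueous phase. IC₅₀ was derived from these counts.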

`CCCCCCCCCCCCC/C=C/[C@@H](O)[C@H](COC(=O)NCCCN(C)C)NC(=O)C(C)(C)C` and `CCCCCCCCCCCCC/C=C/[C@@H](O)[C@H](COC(=O)NCCN(C)C)NC(=O)C(C)(C)C` are within 1.5-fold of each other in IC50: 4.9 µM for the first, 4.1 µM for the second.

Going from `CCCCCCCCCCCCC/C=C/[C@@H](O)[C@H](COC(=O)NCc1ccccn1)NC(=O)C(C)(C)C` to `CCCCCCCCCCCCC/C=C/[C@@H](O)[C@H](COC(=O)NCCc1ccccn1)NC(=O)C(C)(C)C`, the IC50 rises from 5 µM to 8.4 µM (1.7-fold).

`CCCCCCCCCCCCC/C=C/C(O)C(N)COC(=O)NCc1ccncc1` (single isomer, unassigned) and `CCCCCCCCCCCCC/C=C/[C@@H](O)[C@H](COC(=O)NCc1ccncc1)NC(C)=O` cannot be ordered by IC50: greater than 100 µM for the first, greater than 100 µM for the second.

Compared with `CCCCCCCCCCCCC/C=C/[C@@H](O)[C@H](COC(=O)NCC[N+](C)(C)C)NC(=O)C(C)(C)C`, `CCCCCCCCCCCCC/C=C/[C@@H](O)[C@H](COC(=O)NCCC(C)(C)C)NC(=O)C(C)(C)C` is 8.9-fold higher in IC50: 8.7 µM for the first, 77 µM for the second. The first is the more potent here.

Compared with `CCCCCCCCCCCCC/C=C/[C@@H](O)[C@H](COC(=O)NCCN(C(C)C)C(C)C)NC(=O)C(C)(C)C`, `CCCCCCCCCCCCC/C=C/[C@@H](O)[C@H](COC(=O)CCCN(C)C)NC(=O)C(C)(C)C` is 1.7-fold higher in IC50: 18 µM for the first, 31 µM for the second.

Going from `CCCCCCCCCCCCC/C=C/[C@@H](O)[C@H](COC(=O)NCc1cccnc1)NC(=O)C(C)(C)C` to `CCCCCCCCCCCCC/C=C/[C@@H](O)[C@H](COC(=O)Nc1ccccn1)NC(=O)C(C)(C)C`, the IC50 rises from 2.1 µM to 7.9 µM (3.8-fold). The first is the more potent here.

First: CCCCCCCCCCCCC/C=C/[C@@H](O)[C@H](COC(=O)NCc1ccncc1)NC(=O)OC(C)(C)C
Second: CCCCCCCCCCCCC/C=C/[C@@H](O)[C@H](COC(=O)NCc1ccncc1)NC(=O)C(C)C
The IC50 of the first is higher: greater than 100 µM for the first, 1.8 µM for the second. The second is the more potent here.

First: CCCCCCCCCCCCC/C=C/[C@@H](O)[C@H](COC(=O)NCc1ccc(N(C)C)cc1)NC(=O)C(C)(C)C
Second: CCCCCCCCCCCCC/C=C/[C@@H](O)[C@H](COC(=O)NCc1ccncc1)NC(=O)CCCCCCCCCCCCCCCCC
The IC50 of the first is lower: 8.2 µM for the first, greater than 100 µM for the second.

Source: ChEMBL document CHEMBL1136531, “Sphingomyelin analogues as inhibitors of sphingomyelinase” (Bioorg Med Chem Lett, 2003)
